Assay type in all cases: cell-based
The target in data set [1] is T1, Palmitoleoyl-protein carboxylesterase NOTUM (Homo sapiens, UniProt Q6P988).
T1 sequence (Q6P988 whole entry): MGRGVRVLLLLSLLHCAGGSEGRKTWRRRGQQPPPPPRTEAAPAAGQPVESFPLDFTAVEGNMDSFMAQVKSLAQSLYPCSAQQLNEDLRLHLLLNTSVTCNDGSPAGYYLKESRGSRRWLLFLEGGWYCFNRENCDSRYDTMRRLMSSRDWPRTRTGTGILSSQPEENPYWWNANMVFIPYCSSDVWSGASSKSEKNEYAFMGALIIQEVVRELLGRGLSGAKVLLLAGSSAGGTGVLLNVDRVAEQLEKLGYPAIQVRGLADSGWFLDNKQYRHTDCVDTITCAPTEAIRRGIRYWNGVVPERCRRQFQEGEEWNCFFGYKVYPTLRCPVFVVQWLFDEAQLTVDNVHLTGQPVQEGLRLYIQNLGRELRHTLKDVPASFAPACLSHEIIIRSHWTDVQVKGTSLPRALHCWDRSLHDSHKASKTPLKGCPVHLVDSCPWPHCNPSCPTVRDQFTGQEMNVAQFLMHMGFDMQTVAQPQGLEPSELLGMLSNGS
Put plainly: Inhibition of NOTUM in human SW620 cells conditioned medium at 0.01 to 1 uM measured after 30 mins by rhodamine-azide reporter tagged based SDS-PAGE fluorescence analysis. The conditions noted are these: 0.5 h. The method in brief: (§1)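 Alkyne probe analogue was added to SW620 conditioned medium or cellular lysate for 30 min at 37 °C. Samples were clicked to a rhodamine-azide tag by copper-mediated azide–alkyne cycloaddition, then read by SDS-PAGE and in-gel fluorescence.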

Data set [2] deals with T1, Palmitoleoyl-protein carboxylesterase NOTUM. Kind of data set: Inhibition of rhodamine-tagged FP probe binding to NOTUM in human SW620 cells conditioned medium at 0.01 to 1 uM pretreated for 30 mins followed by rhodamine-tagged FP probe addition and measured after 30 mins by SDS-PAGE fluorescence analysis. The conditions noted are these: 0.5 h.
Data set [3] deals with T2, Monoacylglycerol lipase ABHD6 (Homo sapiens) (UniProt Q9BV23).
T2 sequence (whole entry): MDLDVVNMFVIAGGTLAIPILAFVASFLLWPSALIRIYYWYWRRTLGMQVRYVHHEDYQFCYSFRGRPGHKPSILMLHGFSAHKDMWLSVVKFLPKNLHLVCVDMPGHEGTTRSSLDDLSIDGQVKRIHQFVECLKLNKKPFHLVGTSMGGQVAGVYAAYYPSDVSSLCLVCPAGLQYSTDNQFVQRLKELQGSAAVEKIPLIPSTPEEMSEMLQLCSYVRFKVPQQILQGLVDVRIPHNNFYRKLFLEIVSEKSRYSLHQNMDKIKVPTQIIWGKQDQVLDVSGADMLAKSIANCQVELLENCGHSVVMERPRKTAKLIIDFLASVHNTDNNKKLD
Put plainly: Inhibition of ABHD6 in human SW620 cells at 0.1 uM after 30 mins by rhodamine-azide reporter tagged based SDS-PAGE fluorescence analysis. Put shortly:
as §1

Data set [4] deals with T2, Monoacylglycerol lipase ABHD6 (Homo sapiens). Put plainly: Inhibition of rhodamine-tagged FP probe binding to ABHD6 in human SW620 cells at 0.1 uM pretreated for 30 mins followed by rhodamine-tagged FP probe addition and measured after 30 mins by SDS-PAGE fluorescence analysis.
Data set [5] addresses T1, Palmitoleoyl-protein carboxylesterase NOTUM. Kind of data set: Inhibition of rhodamine-tagged FP probe binding to NOTUM in human SW620 cells conditioned media pretreated for 30 mins followed by rhodamine-tagged FP probe addition and measured after 30 mins by SDS-PAGE fluorescence analysis.
For data set [6] the target is unchanged. Kind of data set: Inhibition of rhodamine-tagged FP probe binding to NOTUM in human SW620 cells conditioned media at 0.1 to 3 uM pretreated for 30 mins followed by rhodamine-tagged FP probe addition and measured after 30 mins by SDS-PAGE fluorescence analysis. The conditions noted are these: 0.5 h.
For data set [7], the target named is T2, Monoacylglycerol lipase ABHD6 (Homo sapiens). Put plainly: Inhibition of ABHD6 in human SW620 cells at 10 uM after 2 hrs by FP-biotin probe based LC-MS analysis.
The target in data set [8] is T1, Palmitoleoyl-protein carboxylesterase NOTUM. Put plainly: Inhibition of NOTUM in human SW620 cells conditioned medium assessed as preservation of Wnt3A activity pretreated for 1 hr followed by Wnt3A producing L-cell addition for 2 hrs and subsequent […]-STF cell addition and measured after 24 hrs by luciferase reporter gene assay. Background: Reporter assays use an easily measured gene product as a stand-in for the process of interest.

Data set [9] shares this target. Kind of data set: Inhibition of NOTUM in human SW620 cells conditioned medium at 10 uM after 1 hr by FP-biotin probe based LC-MS analysis relative to control. Put shortly:
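SW620 conditioned medium was treated with compound (0.5 or 10 μM) or DMSO for 1 h at 37 °C. Peptides were labeled with light (compound) or heavy (DMSO) formaldehyde, combined and analyzed by MS. Values are light/heavy median peptide ratios from two independent experiments, ±SEM.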

Data set [10] has as its target T3, Palmitoyl-protein thioesterase 1 (Homo sapiens) (UniProt P50897).
T3 sequence (whole entry): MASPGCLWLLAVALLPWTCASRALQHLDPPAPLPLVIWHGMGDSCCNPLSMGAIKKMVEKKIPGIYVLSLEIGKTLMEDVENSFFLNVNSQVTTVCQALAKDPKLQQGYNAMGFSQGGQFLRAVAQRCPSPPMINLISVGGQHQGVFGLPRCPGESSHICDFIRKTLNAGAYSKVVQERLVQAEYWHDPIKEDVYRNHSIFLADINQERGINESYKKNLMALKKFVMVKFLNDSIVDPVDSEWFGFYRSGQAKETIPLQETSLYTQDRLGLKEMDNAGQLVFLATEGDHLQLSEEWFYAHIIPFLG
Kind of data set: Inhibition of ABC45 probe binding to PPT1 in human SW620 cells at 0.1 to 10 uM pretreated for 2 hrs followed by ABC45 probe addition and measured after 30 mins by rhodamine-azide reporter tagged based SDS-PAGE fluorescence analysis. Put shortly:
(§2)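 SW620 cells were treated in situ with compound at the stated concentrations for 2 h at 37 °C. Soluble and membrane proteomes were then labeled with the PPT1-directed probe ABC45 or FP-Rh. Competition was read by SDS-PAGE and in-gel fluorescence scanning.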

In data set [11] the target is T2, Monoacylglycerol lipase ABHD6 (Homo sapiens). Kind of data set: Inhibition of rhodamine-tagged FP probe binding to ABHD6 in human SW620 cells at 0.1 to 10 uM pretreated for 2 hrs followed by rhodamine-tagged FP probe addition and measured after 30 mins by SDS-PAGE fluorescence analysis. The method in brief:
as §2

For data set [12], the target named is T1, Palmitoleoyl-protein carboxylesterase NOTUM. Put plainly: Inhibition of rhodamine-tagged FP probe binding to recombinant human C-terminal FLAG-tagged NOTUM expressed in HEK293T cells pretreated for 30 mins followed by rhodamine-tagged FP probe addition and measured after 30 mins by SDS-PAGE fluorescence analysis.

Calls of active or inactive are those of the source. The calls are words filed in the database; no cut-off is given here. Where only a bound is given, the exact number is not on record here.

This note sets out measurements from ChEMBL document CHEMBL4145632, “Selective Irreversible Inhibitors of the Wnt-Deacylating Enzyme NOTUM Developed by Activity-Based Protein Profiling” (ACS Med Chem Lett, 2018).

As to `C#CCN1CCN(C(=O)ON2C(=O)C3CN(Cc4ccc(Cl)cc4)CCN3C2=O)c2ccccc21` (centres undefined), the “inhibition (INH)” value in data set [1] and in data set [2] was “Active” in each case. Also, the inhibition result in data set [3] and in data set [4] was “inactive” each time.

The IC50 is the concentration at which inhibition is half-maximal. For `COc1ccc(N2CCN(C(=O)ON3C(=O)C4CN(Cc5cccc(Cl)c5)CCN4C3=O)CC2)cc1` (centres undefined), the IC50 in [5] is greater than 10000 nM. The “inhibition (INH)” value in data set [6] is “Not Active”.

Take `COc1ccc(N2CCN(C(=O)ON3C(=O)C4CN(Cc5ccccc5Cl)CCN4C3=O)CC2)cc1` (centres undefined): in data set [5], the IC50 was 200 nM. For the same compound, the “inhibition (INH)” value in data set [6] is recorded as “Active”.

For `O=C(c1ccc(Cl)cc1)N1CCN2C(=O)N(OC(=O)N3CCOc4ccccc43)C(=O)C2C1` (centres undefined), the inhibition result in [7] was “Active”. The figures for the IC50 in [5] and in [8] were greater than 10000 nM and greater than 5000 nM, respectively. Further, the “inhibition (INH)” value in data set [9] is on record as “Not Active”.

On to `COc1ccc(N2CCN(C(=O)ON3C(=O)C4CN(Cc5ccc(Cl)cc5)CCN4C3=O)CC2)cc1` (centres undefined), for which the inhibition entry in data set [10] and in data set [11] was “Active” each time. Besides, in data set [5], the IC50 came out at 290 nM. The “inhibition (INH)” value in data set [6] was “Active”.

Regarding `O=C1C2CN(Cc3ccc(Oc4ccccc4)nc3)CCN2C(=O)N1OC(=O)N1CCOc2ccccc21` (centres undefined), in [10], the inhibition result is “inactive”. Besides, the IC50 in data set [12] is 1510 nM.

With `O=C1C2CN(Cc3ccc(Cl)cc3)CCN2C(=O)N1OC(=O)N1CCOc2ccccc21` (centres undefined), the inhibition result in [10] was “inactive”.
